{"source": "ChEMBL document CHEMBL1134672", "about": "“Design and synthesis of 4-substituted benzamides as potent, selective, and orally bioavailable I(Ks) blockers” (J Med Chem, 2001)"}
{"tested_on": "not listed separately", "test": "Bioavailability in rat", "format": "ADME, organism-based", "conditions": "in vivo", "in_short": "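Rats were dosed orally and screened for plasma drug levels. Compounds reaching plasma concentrations of >75 nM were then tested individually for oral bioavailability by standard methods.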", "units": {"bioavailability": "%"}}
{"smiles": "CC1(C)CCCC1CNC(=O)c1ccc(-c2noc(CCC(F)(F)F)n2)cc1", "note": "(single isomer, unassigned; form 2)", "bioavailability": 23}
{"smiles": "CCCCc1noc(-c2ccc(C(=O)NC[C@H]3CCCC3(C)C)cc2)n1", "bioavailability": "< 1"}
{"target": "T1, Potassium voltage-gated channel subfamily KQT member 1 (Cavia porcellus, UniProt O70344)", "T1 sequence (O70344 whole entry)": "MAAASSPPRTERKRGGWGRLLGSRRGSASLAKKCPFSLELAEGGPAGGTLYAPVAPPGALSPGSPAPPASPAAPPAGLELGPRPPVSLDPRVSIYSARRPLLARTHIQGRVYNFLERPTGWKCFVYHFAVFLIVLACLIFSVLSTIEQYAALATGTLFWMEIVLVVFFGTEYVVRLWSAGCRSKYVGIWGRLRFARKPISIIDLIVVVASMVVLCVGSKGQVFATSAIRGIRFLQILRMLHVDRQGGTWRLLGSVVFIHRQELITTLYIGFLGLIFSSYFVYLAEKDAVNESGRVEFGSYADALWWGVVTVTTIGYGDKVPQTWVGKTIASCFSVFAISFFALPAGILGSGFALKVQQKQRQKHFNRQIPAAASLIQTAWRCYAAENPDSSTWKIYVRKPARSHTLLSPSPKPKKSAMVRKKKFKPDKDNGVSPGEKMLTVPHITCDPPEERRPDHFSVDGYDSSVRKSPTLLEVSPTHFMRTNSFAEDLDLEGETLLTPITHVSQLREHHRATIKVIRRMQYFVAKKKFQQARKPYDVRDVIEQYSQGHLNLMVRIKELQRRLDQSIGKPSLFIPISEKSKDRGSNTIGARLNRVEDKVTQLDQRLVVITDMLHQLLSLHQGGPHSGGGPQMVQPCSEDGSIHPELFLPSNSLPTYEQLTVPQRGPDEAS", "test": "Molar concentration required to inhibit 50% of the activating delayed-rectifier K+ current in isolated guinea pig ventricular myocytes", "conditions": "not given", "in_short": "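Native IKs recorded by voltage clamp in isolated guinea pig ventricular myocytes, with ionic solutions and voltage protocol designed to isolate IKs from other currents.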", "units": {"IC50": "nM"}}
{"smiles": "CCCCCCOc1ccc(C(=O)NCC2CCCCC2(C)C)cc1", "note": "(stereo in doubt; 13(A))", "IC50": 1400}
{"smiles": "CC1(C)CCCC1CNC(=O)c1ccc(-c2nc(CC3CC3)no2)cc1", "note": "(single isomer, unassigned; form 1)", "IC50": 23}
{"smiles": "Cc1noc(-c2ccc(C(=O)NCC3CCCC3(C)C)cc2)n1", "note": "(stereo in doubt; 21(A))", "IC50": 220}
{"smiles": "CC1(C)CCCC1CNC(=O)c1ccc(-c2nc(CC3CC3)no2)cc1", "note": "(single isomer, unassigned; form 2)", "IC50": 18}
{"smiles": "CC(C)(C)CCNC(=O)c1ccc(-c2ccccc2)cc1", "IC50": 540}
{"smiles": "Cc1noc(-c2ccc(C(=O)NCC3CCCC3(C)C)cc2)n1", "note": "(stereo in doubt; 21(B))", "IC50": 580}
{"smiles": "CCCCCCOc1ccc(C(=O)N2CCC(C(C)(C)C)C2)cc1", "note": "(stereo unspecified)", "IC50": "> 3000"}
{"smiles": "CC(C)(C)CCNC(=O)c1ccc(-c2nc(-c3ccccc3)no2)cc1", "IC50": 130}
{"smiles": "CCCCCCOc1ccc(C(=O)NC2CCC(C)(C)C2)cc1", "note": "(stereo unspecified)", "IC50": 360}
{"smiles": "CC1(C)CCCC1CNC(=O)c1ccc(-c2noc(CCC(F)(F)F)n2)cc1", "note": "(single isomer, unassigned; form 2)", "IC50": 40}
{"smiles": "CN1C(=O)[C@H](NC(=O)/C=C/c2ccc(Cl)cc2Cl)N=C(c2ccccc2)c2ccccc21", "IC50": 31}
{"smiles": "CCN(CC)C(=O)COc1ccc(C(C)(C)CC(C)(C)C)cc1", "IC50": 5000}
{"smiles": "CCCCCCOc1ccc(C(=O)NC2CCCC2(C)C)cc1", "note": "(stereo unspecified)", "IC50": "> 30000"}
{"smiles": "CCCc1noc(-c2ccc(C(=O)NCC3CCCC3(C)C)cc2)n1", "note": "(single isomer, unassigned; form 2)", "IC50": 10}
{"smiles": "CCCCCCOc1ccc(C(=O)NCCN(CC)CC)cc1", "IC50": 3500}
{"smiles": "CCCCCCOc1ccc(C(=O)NCC2CCCC2(C)C)cc1", "note": "(single isomer, unassigned; form 1)", "IC50": 710}
{"smiles": "CCCCCCOc1ccc(C(=O)NCC2CCCCC2(C)C)cc1", "note": "(stereo in doubt; 13(B))", "IC50": "> 3000"}
{"smiles": "CCCCc1noc(-c2ccc(C(=O)NC[C@H]3CCCC3(C)C)cc2)n1", "IC50": 2}
{"smiles": "CCCCc1noc(-c2ccc(C(=O)NC[C@@H]3CCCC3(C)C)cc2)n1", "IC50": 9}
{"smiles": "CCCCCCOc1ccc(C(=O)NCC2CCCC2(C)C)cc1", "note": "(single isomer, unassigned; form 2)", "IC50": 160}
{"smiles": "CCCc1noc(-c2ccc(C(=O)NCC3CCCC3(C)C)cc2)n1", "note": "(single isomer, unassigned; form 1)", "IC50": 27}
{"smiles": "CC1(C)CCCC1CNC(=O)c1ccc(-c2noc(CCC(F)(F)F)n2)cc1", "note": "(single isomer, unassigned; form 1)", "IC50": 27}
{"smiles": "CCCCc1noc(-c2ccc(C(=O)NCCC(C)(C)C)cc2)n1", "IC50": 23}
{"smiles": "CCCCCCOc1ccc(C(=O)CCN2CCCCC2)cc1", "IC50": 4000}
{"smiles": "CCCCCCOc1ccc(C(=O)NCC2CCCC(C)(C)C2)cc1", "note": "(stereo unspecified)", "IC50": 370}
{"smiles": "CCCCCCOc1ccc(C(=O)NCCC(C)(C)C)cc1", "IC50": 250}
{"smiles": "CC(C)(C)CCNC(=O)c1ccc(-n2ccc3ccccc32)cc1", "IC50": 260}
{"tested_on": "not listed separately", "test": "Compound was evaluated for half life period when administered intravenously", "format": "ADME, organism-based", "conditions": "in vivo, iv", "in_short": "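Half-life was determined in rats after intravenous administration.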", "units": {"half-life": "h"}}
{"smiles": "CC1(C)CCCC1CNC(=O)c1ccc(-c2noc(CCC(F)(F)F)n2)cc1", "note": "(single isomer, unassigned; form 2)", "half-life": 3.2}
{"smiles": "CCCCc1noc(-c2ccc(C(=O)NC[C@H]3CCCC3(C)C)cc2)n1", "half-life": 4.2}
